Screening data deposited in PubChem by The Scripps Research Institute Molecular Screening Center.
Sampled rows, rich in hits. Any-hit rate of the full collection: about 4.3%.
STAT3 activator: activators of IL-6 induced STAT3 signaling | U3A cells, IL-6 STAT3-luciferase reporter, luminescence; 100% = signal with IL-6 EC80 alone | activation (% of control), % at 5.6 µM | hit rate 0.91% among 190,000;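 active means activation above the screen-wide mean of compound activation plus 3 SD, cut at about 130% in these data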;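 further: 0% = background luminescence of wells with medium and substrate only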
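Material: STAT3-luciferase reporter U3A cells. Controls: IL-6-treated wells, 100% activation. Read-out: % activation versus median of IL-6-stimulated wells. Probe or stimulus: IL-6 stimulus at 33 ng/mL final. Timing: compound 1 h, then IL-6 6 h at 37 °C. Signal: reporter luminescence signal.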
STAT1 blocker: inhibitors of IFN-gamma induced STAT1 signaling; hit rate 0.35% among 200,000; NIH 3T3 STAT1-luciferase reporter, luminescence; inhibition, % at 5.5 µM;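 active means inhibition above a set limit, the mean inhibition across all tested compounds plus 3 SD, cut at about 34% in these data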;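 further: 0% = IFN-gamma with DMSO and 100% = IFN-gamma with 300 µM nifuroxazide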
STAT3 blocker: inhibitors of IL-6 induced STAT3 signaling. U3A cells, IL-6 STAT3-luciferase reporter, luminescence; host cell line lacks STAT1. inhibition, % at 5.5 µM. hit rate 0.89% among 190,000. AID 862;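 active means inhibition above the mean inhibition across all screened compounds plus 3 SD, cut at about 44% in these data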;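 further: 0% = DMSO only wells and 100% = 100 µM nifuroxazide control wells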
STAT1 activator: activators of IFN-gamma induced STAT1 signaling; NIH 3T3 STAT1-luciferase reporter, luminescence; 100% = IFN-gamma alone, no compound; activation (% of control), % at 5.5 µM; hit rate 2.6% among 200,000;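 active means activation above the screen-wide mean activation plus 3 SD, cut at about 130% in these data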;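 further: raw ratio to IFN-gamma control signal so 100% means no change and 0% no light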
An asterisk follows results filed as active; . = no result given.

SMILES	STAT3 activator	STAT1 blocker	STAT3 blocker	STAT1 activator
Cc1ccc(NC(=O)c2ccc(OC(=S)N3CCOCC3)cc2)cc1	102.1	-33.6	3.5	130.7*
CC(=O)Nc1cccc(C(=O)OCC(=O)c2ccccc2Cl)c1	96.0	-30.4	10.2	128.4
CC/C(=N\NC(=O)CCC(=O)NCc1ccccc1)c1ccc(O)cc1	99.4	4.0	4.1	94.4
O=c1cnnc(Nc2ccc(F)cc2)[nH]1	99.0	-4.7	11.5	102.6
CCc1nc2ccccc2c2nc3ccccc3n12	86.1	3.5	21.4	96.8
CCOC(=O)c1sc(NC(=O)C2CC2)cc1C	86.5	4.5	24.2	95.9
Cc1ccc(Oc2c(C=O)c3ccccc3n2C)cc1	144.8*	4.4	-55.8	96.0
Cc1ccc(N=Nc2c(N)n(-c3ccccc3)[nH]c2=O)cc1	110.7	-43.6	-12.1	139.0*
CSc1nc(-c2ccccc2)[nH]c(=S)c1C(C)=O	132.9*	5.1	-31.5	95.3
COc1ccccc1N1CCN(C(=O)c2ccc(Cn3c(=S)[nH]c4cc5c(cc4c3=O)OCO5)cc2)CC1	103.4	-6.5	-1.8	105.5
CC(=O)Nc1ccc(Nc2cc(-c3ccccc3)nc3ncnn23)cc1	86.4	-5.0	18.2	102.8
CN(C)c1ccc(/C=N/N=C2/NC(=O)/C(=C/c3ccc([N+](=O)[O-])cc3)S2)cc1	73.0	34.6*	41.0	68.9
CC(=O)Nc1cc(-c2ccc(Cl)cc2)[nH]n1	100.7	-50.3	1.5	144.3*
Fc1ccc(COc2cccc3cccnc23)cc1	96.6	-35.1	8.9	129.0*
C/C(=N\NC(=O)c1nn(C)c(C)c1Br)c1ccc(NC(=O)c2ccc(C)s2)cc1	98.7	-37.7	4.9	132.7*
O=C(Nc1cc(Cl)cc(Cl)c1)c1cnn2cccnc12	94.0	-1.1	12.6	101.0
Cc1ccc(NC(=O)c2c(O)c3ccccc3n(C)c2=O)nc1	134.8*	5.3	-33.3	95.6
COc1ccc2cc(C(c3nnnn3C3CCCC3)N3CCOCC3)c3nnnn3c2c1 (centres undefined)	110.4	-5.2	-5.8	104.5
COc1ccc(/C=C2\CCc3ccccc3C2=O)cc1OC	105.4	7.0	3.9	93.7
Cc1nc(-c2ccccc2)sc1-c1ccnn1C	88.7	-46.1	15.8	141.1*
O=C(O)/C=C/C(=O)Nc1ccccc1C(=O)OCC(=O)c1ccc2c(c1)OCCO2	89.4	-3.0	13.9	101.4
O=C(c1cccc(S(=O)(=O)N2CCOCC2)c1)N(Cc1ccc(F)cc1)Cc1ccco1	134.0*	1.4	-29.2	97.8
O=c1c2ccccc2cnn1-c1ccc(Cl)nn1	88.2	-13.8	16.5	111.3
COc1ccccc1C1=Nn2c(COc3ccccc3)nnc2SC1	123.8	13.5	-18.9	86.4
COc1ccc(-c2nc3c4ccccc4ccn3c2C=O)cc1	113.8	5.0	-13.5	95.8
SMILES	STAT3 activator	STAT1 blocker	STAT3 blocker	STAT1 activator
Cc1[nH]c2ccccc2c1C(=O)CSC(=S)N1CCCCC1	109.2	-48.5	-6.8	143.8*
Cc1nn(-c2ccccc2)c(Cl)c1/C=N/Nc1nnc(C)c(=O)[nH]1	101.8	0.9	0.2	97.6
Cc1ccc(N=Cc2sc(O)c3ccccc23)c(C)c1	91.8	-53.2	12.9	147.3*
COc1ccccc1NC(=O)Nc1ccc2c(c1)OCCO2	103.4	-31.8	-0.9	133.1*
CCCCOc1ccc2c(c1)C(=O)c1cc(O)ccc1-2	91.3	-52.5	15.7	148.8*
Cc1ccccc1-c1nc2sc3c(c2c(=O)n1N)CCCC3	103.7	-50.2	-7.7	146.4*
O=C(O)c1ccc(S(=O)(=O)NC2CCCc3ccccc32)cc1 (centres undefined)	96.4	-0.5	12.9	100.5
CCN(CC)c1ccc(NC(=O)c2cccnc2)c(C)c1	95.6	-0.8	9.5	100.8
CCN(CC)CCn1c(NC(=O)c2ccc(C(F)(F)F)cc2)nc2ccccc21	107.3	-8.9	-4.9	106.4
O=C(NCc1ccccc1)c1cc(-c2cccs2)on1	103.0	-12.7	-0.8	111.5
CCC1(c2ccc(F)cc2)NC(=O)N(CC(=O)Nc2cc(S(=O)(=O)N(C)C)ccc2Cl)C1=O (centres undefined)	100.6	14.1	0.6	86.0
CN(C)CCCN1C(=O)c2cccc3c([N+](=O)[O-])ccc(c23)C1=O	108.6	-48.3	-4.9	142.6*
Brc1cc2c(cc1/C=N/Nc1nc3ccccc3s1)OCO2	121.2	-35.7	-25.6	131.9*
CC(C)CN(C(=O)CSc1nnnn1-c1ccccc1)c1c(N)n(CC(C)C)c(=O)[nH]c1=O	101.5	0.0	0.6	99.4
Cc1sccc1/C=N/NC(=O)c1cccc2ccccc12	91.6	-7.5	7.8	106.7
O=c1oc(-c2ccccc2)nc2sc3c(c12)CCCC3	110.0	-39.5	-11.7	136.2*
O=C(NC(=S)N1CCCc2ccccc21)c1ccc(Cl)cc1	142.4*	-12.7	-50.3	111.3
